From article PMC3510669 (Journal of immunology (Baltimore, Md. : 1950), 2010)

Test system: naïve CD4^+ T cells
Assay: pMHCII tetramer-based cell enrichment of spleen and lymph node cells
Parameters: species or system mouse
Conditions: B6 mice; for fold smaller than the 2W:I-A^b-specific naïve population: spleen and lymph nodes (3K: spleen and lymph nodes or thymus), Fig. 3B, C, 4D; for size of naïve CD4+ T cell population specific for peptide:I-A^b: spleen and lymph nodes, mean, Fig. 4D, 6D
Procedure, shortened: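 Spleen and lymph node cells from individual naïve B6 mice were enriched with peptide:I-A^b tetramers. Tetramer-binding CD4⁺ T cells were counted as total cells per mouse, and group means were taken across individual mice.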

Sequence | fold smaller than the 2W:I-A^b-specific naïve population [fold] | size of naïve CD4+ T cell population specific for peptide:I-A^b [cells]
EARGALANWAVDSA [1R] | 3 | 108 ± 36
EAGGALANGAVDSA [2G] | 6 | 62 ± 13
EAGGALANWAVDSA [1G] | 3 | 127 ± 39
